Source: ChEMBL document CHEMBL1138023, “Macrocyclic ketone analogues of halichondrin B” (Bioorg Med Chem Lett, 2004)

Tests used:
[1] = In vitro reversibility ratio in U937 cells; type: functional, U-937
Outline: (§1)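 Human histiocytic lymphoma U937 cells, read by flow cytometry. Scores whether a complete mitotic block is maintained 10 h after drug washout.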

DLD-1 = assay: In vitro inhibitory concentration required to inhibit the growth of DLD-1 cells under continuous exposure conditions for 3-4 days; type: functional, cell-based; details: Homo sapiens
Outline: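 Human colon cancer DLD-1 cells grown under continuous drug exposure for 3–4 days. Growth inhibition measured and IC50 reported ± SEM, n = number of experiments.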

U-937 [2] = assay: In vitro inhibitory concentration required to inhibit the growth of U937 cells was determined at 10 hr by mitotic block reversibility assay; type: functional; details: Homo sapiens, U-937, 10 h; outline: as §1
P388 = assay: Fold resistance calculated as the inhibition concentration ratio between retrovirally transformed murine P388/VMDRC.04 and parental P388 cells; type: functional
Outline: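 Readout of P-glycoprotein (PgP) susceptibility: IC50 in the retrovirally transformed P388/VMDRC.04 line divided by IC50 in parental P388 cells, giving fold resistance.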

U-937 [3] = assay: In vitro inhibitory concentration required to inhibit the growth of U937 cells was determined at 0 hr by mitotic block reversibility assay; type: functional; details: Homo sapiens, U-937, 0 h

SMILES | Reversibility ratio [1] | IC50 (DLD-1) [nM] | IC99 (U-937 [2]) [µM] | FR (P388) | IC99 (U-937 [3]) [µM]
C=C1C[C@@H]2CC[C@@]34C[C@@H]5O[C@@H]6C(O[C@H]7CC[C@H](CC(=O)C[C@@H]8[C@@H](OC)[C@@H](C[C@H](O)COS(C)(=O)=O)O[C@H]8C[C@H]8O[C@@H](CC[C@@H]1O2)C[C@@H](C)C8=C)O[C@@H]7[C@@H]6O3)[C@H]5O4 | 10 | 0.8 | 0.03 | 3 | 0.003
C=C1C[C@@H]2CC[C@@]34C[C@@H]5O[C@@H]6C(O[C@H]7CC[C@H](CC(=O)C[C@@H]8[C@@H](OC)[C@@H](C[C@H](O)COS(=O)(=O)c9ccc(C)cc9)O[C@H]8C[C@H]8O[C@@H](CC[C@@H]1O2)C[C@@H](C)C8=C)O[C@@H]7[C@@H]6O3)[C@H]5O4 | 4 | 2 | 0.03 | 2.4 | 0.007
C=C1C[C@@H]2CC[C@@]34C[C@@H]5O[C@@H]6C(O[C@H]7CC[C@H](CC(=O)O[C@@H]8[C@@H](C)[C@@H]9O[C@H](CO)[C@@H](O)C[C@@H]9O[C@H]8C[C@H]8O[C@@H](CC[C@@H]1O2)C[C@@H](C)C8=C)O[C@@H]7[C@@H]6O3)[C@H]5O4 | 24 | – | – | – | 0.009
C=C1C[C@@H]2CC[C@@]34C[C@@H]5O[C@@H]6C(O[C@H]7CC[C@H](CC(=O)C[C@@H]8[C@@H](OC)[C@@H](C[C@H](O)CO)O[C@H]8C[C@H]8O[C@@H](CC[C@@H]1O2)C[C@@H](C)C8=C)O[C@@H]7[C@@H]6O3)[C@H]5O4 | 13 | 1 | 0.038 | 9.7 | 0.003
C=C1C[C@@H]2CC[C@@]34C[C@@H]5O[C@@H]6C(O[C@H]7CC[C@H](CC(=O)C[C@@H]8[C@@H](OC)[C@@H](C[C@H](O)CC#N)O[C@H]8C[C@H]8O[C@@H](CC[C@@H]1O2)C[C@@H](C)C8=C)O[C@@H]7[C@@H]6O3)[C@H]5O4 | 15 | 0.49 | 0.03 | 7 | 0.002
C=C1C[C@@H]2CC[C@@]34C[C@@H]5O[C@@H]6C(O[C@H]7CC[C@H](CC(=O)C[C@@H]8[C@@H](OC)[C@@H](C[C@H](O)CSc9ccc(OC)cc9)O[C@H]8C[C@H]8O[C@@H](CC[C@@H]1O2)C[C@@H](C)C8=C)O[C@@H]7[C@@H]6O3)[C@H]5O4 | 10 | 0.71 | 0.03 | 1.7 | 0.003
C=C1C[C@@H]2CC[C@@]34C[C@@H]5O[C@@H]6C(O[C@H]7CC[C@H](CC(=O)O[C@@H]8[C@@H](C)[C@@H]9O[C@@H]%10C[C@]%11(C[C@@H]%12O[C@]%13(C[C@H](C)[C@@H]%14O[C@H]([C@@H](O)C[C@@H](O)CO)C[C@@H]%14O%13)C[C@H](C)[C@@H]%12O%11)O[C@@H]%10C[C@@H]9O[C@H]8C[C@H]8O[C@@H](CC[C@@H]1O2)C[C@@H](C)C8=C)O[C@@H]7[C@@H]6O3)[C@H]5O4 | 3 | 0.74 | 0.025 | 2.8 | 0.008
C=C1C[C@@H]2CC[C@@]34C[C@@H]5O[C@@H]6C(O[C@H]7CC[C@H](CC(=O)C[C@@H]8[C@@H](OC)[C@@H](C[C@H](O)COC(=O)Nc9ccc(OC)cc9)O[C@H]8C[C@H]8O[C@@H](CC[C@@H]1O2)C[C@@H](C)C8=C)O[C@@H]7[C@@H]6O3)[C@H]5O4 | 10 | 0.86 | 0.03 | 5.8 | 0.003
C=C1C[C@@H]2CC[C@@]34C[C@@H]5O[C@@H]6C(O[C@H]7CC[C@H](CC(=O)C[C@@H]8[C@@H](OC)[C@@H](C[C@H](O)CS(=O)(=O)c9ccc(Cl)cc9)O[C@H]8C[C@H]8O[C@@H](CC[C@@H]1O2)C[C@@H](C)C8=C)O[C@@H]7[C@@H]6O3)[C@H]5O4 | 10 | 0.66 | 0.03 | 3.2 | 0.003
C=C1C[C@@H]2CC[C@@]34C[C@@H]5O[C@@H]6C(O[C@H]7CC[C@H](CC(=O)C[C@@H]8[C@@H](OC)[C@@H](C[C@@H](O)CO)O[C@H]8C[C@H]8O[C@@H](CC[C@@H]1O2)C[C@@H](C)C8=C)O[C@@H]7[C@@H]6O3)[C@H]5O4 | 33 | 1.9 | 0.1 | 13 | 0.003
C=C1C[C@@H]2CC[C@@]34C[C@@H]5O[C@@H]6C(O[C@H]7CC[C@H](CC(=O)C[C@@H]8[C@@H](OC)[C@@H](C[C@H](O)CNC)O[C@H]8C[C@H]8O[C@@H](CC[C@@H]1O2)C[C@@H](C)C8=C)O[C@@H]7[C@@H]6O3)[C@H]5O4 | 1 | 3.3 | 0.01 | 7 | 0.01
C=C1C[C@@H]2CC[C@@]34C[C@@H]5O[C@@H]6C(O[C@H]7CC[C@H](CC(=O)C[C@@H]8[C@@H](OC)[C@@H](C[C@H](O)CS(=O)(=O)c9ccc(OC)cc9)O[C@H]8C[C@H]8O[C@@H](CC[C@@H]1O2)C[C@@H](C)C8=C)O[C@@H]7[C@@H]6O3)[C@H]5O4 | 10 | 0.74 | 0.03 | 3.4 | 0.003
C=C1C[C@@H]2CC[C@@]34C[C@@H]5O[C@@H]6C(O[C@H]7CC[C@H](CC(=O)O[C@@H]8[C@@H](OC)[C@H](O)[C@H](CCO)O[C@H]8C[C@H]8O[C@@H](CC[C@@H]1O2)C[C@@H](C)C8=C)O[C@@H]7[C@@H]6O3)[C@H]5O4 | 30 | – | – | – | 0.01
C=C1C[C@@H]2CC[C@@]34C[C@@H]5O[C@@H]6C(O[C@H]7CC[C@H](CC(=O)O[C@@H]8[C@@H](OC)[C@@H](C[C@H](O)CO)O[C@H]8C[C@H]8O[C@@H](CC[C@@H]1O2)C[C@@H](C)C8=C)O[C@@H]7[C@@H]6O3)[C@H]5O4 | 8 | – | – | – | 0.002
C=C1C[C@@H]2CC[C@@]34C[C@@H]5O[C@@H]6C(O[C@H]7CC[C@H](CC(=O)C[C@@H]8[C@@H](OC)[C@@H](C[C@H](O)COC(=O)Nc9ccc(Cl)cc9)O[C@H]8C[C@H]8O[C@@H](CC[C@@H]1O2)C[C@@H](C)C8=C)O[C@@H]7[C@@H]6O3)[C@H]5O4 | 22 | 1.3 | 0.065 | 8.6 | 0.003
C=C1C[C@@H]2CC[C@@]34C[C@@H]5O[C@@H]6C(O[C@H]7CC[C@H](CC(=O)C[C@@H]8[C@@H](OC)[C@@H](C[C@H](O)COC(=O)Nc9ccccc9)O[C@H]8C[C@H]8O[C@@H](CC[C@@H]1O2)C[C@@H](C)C8=C)O[C@@H]7[C@@H]6O3)[C@H]5O4 | 22 | 1 | 0.065 | 5.7 | 0.003
C=C1C[C@@H]2CC[C@@]34C[C@@H]5O[C@@H]6C(O[C@H]7CC[C@H](CC(=O)C[C@@H]8[C@@H](OC)[C@@H](C[C@H](O)CN=[N+]=[N-])O[C@H]8C[C@H]8O[C@@H](CC[C@@H]1O2)C[C@@H](C)C8=C)O[C@@H]7[C@@H]6O3)[C@H]5O4 | 10 | 0.53 | 0.03 | 1.9 | 0.003
C=C1C[C@@H]2CC[C@@]34C[C@@H]5O[C@@H]6C(O[C@H]7CC[C@H](CC(=O)C[C@@H]8[C@@H](OC)[C@@H](C[C@H](O)CSc9ccc(Cl)cc9)O[C@H]8C[C@H]8O[C@@H](CC[C@@H]1O2)C[C@@H](C)C8=C)O[C@@H]7[C@@H]6O3)[C@H]5O4 | 20 | 1.2 | 0.2 | 2 | 0.01
C=C1C[C@@H]2CC[C@@]34C[C@@H]5O[C@@H]6C(O[C@H]7CC[C@H](CC(=O)C[C@@H]8[C@@H](OC)[C@@H](CCO)O[C@H]8C[C@H]8O[C@@H](CC[C@@H]1O2)C[C@@H](C)C8=C)O[C@@H]7[C@@H]6O3)[C@H]5O4 | 33 | 0.66 | 0.1 | 8.5 | 0.003
C=C1C[C@@H]2CC[C@@]34C[C@@H]5O[C@@H]6C(O[C@H]7CC[C@H](CC(=O)C[C@@H]8[C@@H](OC)[C@@H](CC(=O)CO)O[C@H]8C[C@H]8O[C@@H](CC[C@@H]1O2)C[C@@H](C)C8=C)O[C@@H]7[C@@H]6O3)[C@H]5O4 | 10 | 1.1 | 0.03 | 3.7 | 0.003
